Test results: paper PMC5527967 (The Prostate, 2017)
Several values for one entry are separate records, joined by “and”; a condition that tells them apart may be missing. Equal values may be shown once. Read-outs that look alike come from different tables or passages of the source.

Experiments:
[1] = system: Akt pS473 in LNCaP/shPIK3CB#3 cells; assay: Western blot of Akt pS473; type: cell-based; conditions: LNCaP/shPIK3CB#3, 5 μM, 4 h
Akt pS473 in LNCaP cells = assay: Western blot of Akt pS473; type: cell-based; conditions: 5 μM, 4 h
Akt pS473 in C4-2B cells = assay: Western blot of FBS-stimulated Akt pS473; type: cell-based; conditions: 5 μM
Summary of the method: (§1)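 Cells serum-starved overnight, pretreated with test compound, then given 10% FBS. Lysates made in RIPA buffer with protease inhibitor cocktail, equal protein run on SDS-PAGE and transferred to PVDF. Blocked in 10% nonfat milk 1 hr, primary antibody (Akt pS473) overnight at 4°C, HRP secondary, chemiluminescent detection. Actin used as loading control.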

C4-2B/MDV-R cells [2] = assay: WST-8 cell growth inhibition; type: cell-based; conditions: read-out: Cell Growth Inhibition EC50 (95% CI)
Summary of the method: (§2)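 Cells seeded at 8,000 per well and grown 24 hrs, then exposed to increasing concentrations of test compound or solvent for 3 days. WST-8 reagent added for 2 hrs at 37°C and OD read at 450 nm. Growth inhibition taken as percentage of solvent control OD. EC50 from log concentration vs normalized response fit, variable slope. Three independent experiments.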

aqueous solubility assay = type: physicochemical
C4-2B cells [3] = assay: flow cytometry cell cycle analysis; type: cell-based; conditions: 16 h after 10% FBS
Summary of the method: (§3)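 Cells serum-starved overnight to synchronise, pretreated 30 min with solvent or test compound, then stimulated with 10% FBS for 16 h. Cells trypsinized, fixed and stained with propidium iodide. Counted on a flow cytometer (FACS) and cell cycle phase distribution calculated. Mean and SEM from at least three repeated experiments.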

p110β [4] = target: T1, p110β (Homo sapiens, UniProt P42338); assay: whole cell CETSA; type: cell-based; conditions: whole cell (in vivo), PC-3
Summary of the method: (§4)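 Intact PC-3 cells in regular media treated with test compound or solvent for 4 hrs, washed and collected in cold PBS. Aliquoted pellets heated 3 min at 37–69°C (4°C steps), cooled 2 min at room temperature, then iced. Lysed in RIPA by three liquid-nitrogen freeze-thaw cycles; soluble fraction Western blotted. Densities normalized 0–100%, Boltzmann sigmoid fit; ΔTm50 as compound vs solvent shift at 50% band loss.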

PC-3 cells = assay: WST-8 cell growth inhibition; type: cell-based; conditions: read-out: Cell Growth Inhibition EC50 (95% CI)
Summary of the method: as §2

C4-2B/MDV-R cells [5] = assay: flow cytometry cell cycle analysis; type: cell-based; conditions: 16 h after 10% FBS
Summary of the method: as §3

human p110α/p85α = human p110α/p85α (Homo sapiens, UniProt P42336); assay: Kinase-Glo Plus luminescent kinase assay; type: biochemical; conditions: read-out: IC50 p110α; 2 μM ATP, 37°C, 2 h
Akt [6] = assay: whole cell CETSA; type: cell-based; conditions: whole cell (in vivo), PC-3
Summary of the method: as §4

Akt [7] = assay: cell lysate CETSA; type: binding; conditions: cell lysate (in vitro), PC-3, compound 5 μM
Summary of the method: (§5)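 Exponentially grown PC-3 cells in RIPA with protease inhibitors were put through three liquid-nitrogen freeze-thaw cycles, then ultracentrifuged 20 min at 4°C. Soluble lysate was incubated with test compound (5 μM) or DMSO for 45 min at room temperature. Aliquots were heated 3 min at 37–69°C in 4°C steps, cooled 3 min, and spun. Supernatant was Western blotted. Bands were normalized to 0–100% and fitted with a Boltzmann sigmoid. ΔTm50 is the compound-minus-solvent temperature at 50% band loss. Three experiments.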

C4-2B cells [8] = assay: WST-8 cell growth inhibition; type: cell-based; conditions: read-out: Cell Growth Inhibition EC50 (95% CI)
Summary of the method: as §2

human p110δ/p85α = human p110δ/p85α (Homo sapiens, UniProt O00329); assay: Kinase-Glo Plus luminescent kinase assay; type: biochemical; conditions: read-out: IC50 p110δ; 2 μM ATP, 37°C, 2 h
p110α = p110α (Homo sapiens, UniProt P42336); assay: cell lysate CETSA; type: binding
Summary of the method: as §5

22RV1 cells = assay: WST-8 cell growth inhibition; type: cell-based; conditions: read-out: Cell Growth Inhibition EC50 (95% CI)
Summary of the method: as §2

p110β [9] = target: T1, p110β; assay: cell lysate CETSA; type: binding
Summary of the method: as §5

VPS34 = VPS34 (Homo sapiens, UniProt Q8NEB9); assay: cell lysate CETSA; type: binding
Summary of the method: as §5

p110γ = p110γ (Homo sapiens, UniProt P48736); assay: cell lysate CETSA; type: binding
Summary of the method: as §5

[10] = system: Akt pS473 in C4-2B/MDV-R cells; assay: Western blot of FBS-stimulated Akt pS473; type: cell-based; conditions: 5 μM
Summary of the method: as §1

[11] = system: cyclin D1, CDK6 and p27^kip1 in C4-2B cells; assay: Western blot of G1 phase proteins; type: cell-based; conditions: 5 μM
Summary of the method: (§6)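 After overnight serum starvation, cells received a 30-min pretreatment with solvent or test compound (5 μM), were stimulated with 10% FBS and were harvested at several time points. Lysates (RIPA plus protease inhibitors) were immunoblotted on PVDF for cyclin D1, CDK6 and p27kip1, with chemiluminescent detection and actin as loading control.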

[12] = system: cyclin D1, CDK6 and p27^kip1 in C4-2B/MDV-R cells; assay: Western blot of G1 phase proteins; type: cell-based; conditions: 5 μM
Summary of the method: as §6

[13] = cell lysate (in vitro), PC-3, compound 5 μM

T1 sequence (P42338 whole entry): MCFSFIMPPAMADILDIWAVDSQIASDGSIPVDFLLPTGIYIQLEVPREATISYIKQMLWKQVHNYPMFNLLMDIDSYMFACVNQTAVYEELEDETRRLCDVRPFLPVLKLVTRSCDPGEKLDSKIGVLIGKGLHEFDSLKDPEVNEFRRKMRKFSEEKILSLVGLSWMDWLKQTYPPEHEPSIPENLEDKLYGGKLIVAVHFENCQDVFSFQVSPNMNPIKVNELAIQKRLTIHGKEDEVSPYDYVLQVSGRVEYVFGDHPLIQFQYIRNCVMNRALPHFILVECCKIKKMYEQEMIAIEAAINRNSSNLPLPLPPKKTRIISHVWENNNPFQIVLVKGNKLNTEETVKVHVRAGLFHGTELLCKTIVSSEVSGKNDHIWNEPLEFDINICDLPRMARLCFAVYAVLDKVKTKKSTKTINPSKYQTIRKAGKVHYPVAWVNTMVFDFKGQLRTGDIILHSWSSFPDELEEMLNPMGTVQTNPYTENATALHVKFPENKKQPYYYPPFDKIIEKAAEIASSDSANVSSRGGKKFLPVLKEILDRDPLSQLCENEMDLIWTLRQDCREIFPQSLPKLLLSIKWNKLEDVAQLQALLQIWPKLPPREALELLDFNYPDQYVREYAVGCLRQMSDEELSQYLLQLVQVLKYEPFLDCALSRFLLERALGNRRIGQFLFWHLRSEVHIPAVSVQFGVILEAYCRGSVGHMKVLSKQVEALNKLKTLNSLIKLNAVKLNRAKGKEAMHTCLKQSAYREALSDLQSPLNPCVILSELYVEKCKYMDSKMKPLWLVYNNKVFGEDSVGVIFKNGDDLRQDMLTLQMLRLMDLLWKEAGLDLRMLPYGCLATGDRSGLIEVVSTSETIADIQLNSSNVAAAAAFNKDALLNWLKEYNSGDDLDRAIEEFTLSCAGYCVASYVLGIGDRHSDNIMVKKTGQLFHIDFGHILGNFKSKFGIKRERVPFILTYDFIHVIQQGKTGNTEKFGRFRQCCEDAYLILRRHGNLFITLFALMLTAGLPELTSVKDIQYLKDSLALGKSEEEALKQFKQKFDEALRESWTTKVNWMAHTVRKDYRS
Sequence of p110α (P42336 whole entry): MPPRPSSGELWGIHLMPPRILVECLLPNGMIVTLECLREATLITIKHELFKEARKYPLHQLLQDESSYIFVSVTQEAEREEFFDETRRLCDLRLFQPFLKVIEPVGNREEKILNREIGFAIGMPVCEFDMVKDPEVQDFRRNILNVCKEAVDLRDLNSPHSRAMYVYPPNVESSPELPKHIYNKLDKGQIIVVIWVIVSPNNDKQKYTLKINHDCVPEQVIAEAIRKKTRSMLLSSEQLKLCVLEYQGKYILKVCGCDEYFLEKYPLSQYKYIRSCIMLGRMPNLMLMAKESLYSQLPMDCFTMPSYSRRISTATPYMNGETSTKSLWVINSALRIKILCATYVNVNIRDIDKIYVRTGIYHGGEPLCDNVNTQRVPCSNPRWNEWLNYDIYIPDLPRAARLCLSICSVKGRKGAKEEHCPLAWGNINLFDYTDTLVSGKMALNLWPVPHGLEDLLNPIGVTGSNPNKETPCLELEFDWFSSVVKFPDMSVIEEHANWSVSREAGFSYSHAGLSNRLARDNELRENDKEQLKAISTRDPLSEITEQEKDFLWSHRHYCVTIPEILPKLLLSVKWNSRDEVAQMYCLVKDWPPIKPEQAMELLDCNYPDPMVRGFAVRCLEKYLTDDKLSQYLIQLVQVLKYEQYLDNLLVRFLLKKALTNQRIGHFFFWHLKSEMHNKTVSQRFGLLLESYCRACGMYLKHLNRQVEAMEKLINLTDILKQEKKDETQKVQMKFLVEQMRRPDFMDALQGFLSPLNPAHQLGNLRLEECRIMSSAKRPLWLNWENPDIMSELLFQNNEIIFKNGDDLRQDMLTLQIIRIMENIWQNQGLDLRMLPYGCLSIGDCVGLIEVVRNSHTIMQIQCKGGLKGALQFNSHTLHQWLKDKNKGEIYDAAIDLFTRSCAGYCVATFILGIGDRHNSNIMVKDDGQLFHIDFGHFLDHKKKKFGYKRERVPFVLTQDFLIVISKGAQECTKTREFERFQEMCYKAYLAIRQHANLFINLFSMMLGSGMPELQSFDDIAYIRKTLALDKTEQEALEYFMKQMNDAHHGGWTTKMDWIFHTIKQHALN
Sequence of VPS34 (Q8NEB9 whole entry): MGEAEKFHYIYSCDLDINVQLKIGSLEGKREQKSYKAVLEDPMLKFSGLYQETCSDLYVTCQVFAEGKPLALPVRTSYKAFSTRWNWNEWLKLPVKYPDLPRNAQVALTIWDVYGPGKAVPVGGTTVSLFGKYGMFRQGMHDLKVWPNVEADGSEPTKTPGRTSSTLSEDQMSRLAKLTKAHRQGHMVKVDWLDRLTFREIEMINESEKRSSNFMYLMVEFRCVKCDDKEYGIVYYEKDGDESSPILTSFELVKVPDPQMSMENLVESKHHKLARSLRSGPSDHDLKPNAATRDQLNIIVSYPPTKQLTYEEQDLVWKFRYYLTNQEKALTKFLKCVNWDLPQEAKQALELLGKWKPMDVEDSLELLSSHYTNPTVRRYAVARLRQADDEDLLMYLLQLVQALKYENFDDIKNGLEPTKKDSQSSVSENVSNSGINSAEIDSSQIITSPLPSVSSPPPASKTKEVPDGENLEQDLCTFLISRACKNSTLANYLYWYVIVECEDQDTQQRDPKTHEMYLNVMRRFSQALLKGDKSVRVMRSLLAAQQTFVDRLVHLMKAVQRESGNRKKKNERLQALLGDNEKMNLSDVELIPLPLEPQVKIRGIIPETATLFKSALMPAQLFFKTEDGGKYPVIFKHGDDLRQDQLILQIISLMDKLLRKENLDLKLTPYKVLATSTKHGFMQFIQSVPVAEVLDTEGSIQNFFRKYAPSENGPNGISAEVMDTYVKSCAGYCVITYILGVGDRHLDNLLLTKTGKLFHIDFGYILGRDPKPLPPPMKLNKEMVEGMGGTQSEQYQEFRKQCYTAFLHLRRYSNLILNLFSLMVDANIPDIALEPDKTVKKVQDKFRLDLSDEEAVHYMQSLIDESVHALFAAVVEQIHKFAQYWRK
Sequence of p110γ (P48736 whole entry): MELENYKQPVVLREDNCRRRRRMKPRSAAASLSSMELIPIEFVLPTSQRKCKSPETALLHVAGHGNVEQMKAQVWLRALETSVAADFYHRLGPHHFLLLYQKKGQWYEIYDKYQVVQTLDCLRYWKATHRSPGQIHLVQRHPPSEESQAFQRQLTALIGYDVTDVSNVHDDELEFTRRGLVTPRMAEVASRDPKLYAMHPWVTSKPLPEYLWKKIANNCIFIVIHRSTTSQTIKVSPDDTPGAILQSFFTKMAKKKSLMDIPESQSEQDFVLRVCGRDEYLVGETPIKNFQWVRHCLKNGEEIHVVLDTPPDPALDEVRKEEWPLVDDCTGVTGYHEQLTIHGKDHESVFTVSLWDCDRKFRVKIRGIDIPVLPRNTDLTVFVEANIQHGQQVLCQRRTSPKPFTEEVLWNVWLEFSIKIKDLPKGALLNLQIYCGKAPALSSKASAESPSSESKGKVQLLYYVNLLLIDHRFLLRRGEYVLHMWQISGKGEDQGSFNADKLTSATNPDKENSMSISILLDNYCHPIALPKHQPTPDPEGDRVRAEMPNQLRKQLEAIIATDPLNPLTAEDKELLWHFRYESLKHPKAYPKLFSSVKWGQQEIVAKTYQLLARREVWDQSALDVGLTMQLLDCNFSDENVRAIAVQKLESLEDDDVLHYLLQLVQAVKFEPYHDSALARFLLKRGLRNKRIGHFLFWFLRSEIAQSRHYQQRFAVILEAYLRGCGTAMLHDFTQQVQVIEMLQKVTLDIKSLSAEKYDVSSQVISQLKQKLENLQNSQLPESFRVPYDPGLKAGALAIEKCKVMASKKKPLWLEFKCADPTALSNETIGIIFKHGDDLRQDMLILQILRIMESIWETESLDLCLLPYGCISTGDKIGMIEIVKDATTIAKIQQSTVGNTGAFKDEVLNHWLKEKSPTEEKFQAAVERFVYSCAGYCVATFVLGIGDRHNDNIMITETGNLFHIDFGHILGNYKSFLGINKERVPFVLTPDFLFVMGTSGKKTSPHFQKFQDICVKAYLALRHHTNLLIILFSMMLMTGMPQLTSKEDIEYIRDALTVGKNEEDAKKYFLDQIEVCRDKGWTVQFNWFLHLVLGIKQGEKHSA
Sequence of human p110α/p85α (P42336 whole entry): as the sequence (P42336 whole entry) above
Sequence of human p110α/p85α (P27986 whole entry partner): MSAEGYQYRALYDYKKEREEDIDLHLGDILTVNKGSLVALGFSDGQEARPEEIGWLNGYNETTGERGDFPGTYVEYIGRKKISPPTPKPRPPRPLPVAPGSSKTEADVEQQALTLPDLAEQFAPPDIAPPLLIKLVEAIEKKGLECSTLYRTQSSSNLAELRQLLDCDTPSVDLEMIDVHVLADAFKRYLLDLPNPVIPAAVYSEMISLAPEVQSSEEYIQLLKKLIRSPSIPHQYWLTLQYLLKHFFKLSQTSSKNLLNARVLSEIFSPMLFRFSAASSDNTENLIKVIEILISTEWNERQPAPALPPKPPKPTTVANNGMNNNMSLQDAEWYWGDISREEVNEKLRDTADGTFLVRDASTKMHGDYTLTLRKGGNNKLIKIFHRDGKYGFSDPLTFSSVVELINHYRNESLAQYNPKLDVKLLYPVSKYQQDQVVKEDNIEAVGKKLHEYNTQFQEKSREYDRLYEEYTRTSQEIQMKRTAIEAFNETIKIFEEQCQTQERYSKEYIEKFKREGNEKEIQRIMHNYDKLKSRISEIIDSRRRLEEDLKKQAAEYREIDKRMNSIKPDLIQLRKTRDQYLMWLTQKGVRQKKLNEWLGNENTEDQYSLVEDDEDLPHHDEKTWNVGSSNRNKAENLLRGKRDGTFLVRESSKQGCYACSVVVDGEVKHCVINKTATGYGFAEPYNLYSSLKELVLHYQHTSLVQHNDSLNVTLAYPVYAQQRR

Structure (SMILES): C[C@@H](Nc1cc(F)cc(F)c1)c1cc(C(=O)N(C)C)cc2c(=O)cc(N3CCOCC3)oc12 [AZD8186]
- effect on Akt pS473 [1]: only partially inhibited
- effect on Akt pS473 (Akt pS473 in LNCaP cells): completely abolished

Structure (SMILES): CNC(=O)c1ccc(N2C(=S)N(c3ccc(C#N)c(C(F)(F)F)c3)C(=O)C2(C)C)cc1F [MDV3100]
- effect on FBS-stimulated Akt pS473 levels (Akt pS473 in C4-2B cells): enhanced

Structure (SMILES): Cc1cc([C@@H](C)Nc2ccccc2C(=O)O)c2nc(N3CCOCC3)cc(=O)n2c1 [AZD6482]
- effect on Akt pS473 [1]: only partially inhibited
- effect on Akt pS473 (Akt pS473 in LNCaP cells): completely abolished

Structure (SMILES): Cc1cc(C(C)Nc2ccccc2)c2nc(N3CCOCC3)cc(=O)n2c1 (stereo not drawn) [TGX221]
- EC50 (C4-2B/MDV-R cells [2]; C4-2B/MDV-R, 3 days): 31.3 µM
- Aqueous solubility (aqueous solubility assay): < 1.0 mg/ml and <2.74 mM
- cell cycle distribution (G0/G1 and S-phase) (C4-2B cells [3]): significantly increased G0/G1 population accompanied with a large reduction of S-phase cells
- effect on Akt pS473 [1]: lost their inhibitory effect
- ΔTm50 p110β (p110β [4]): 1.72 °C
- EC50 (PC-3 cells; PC-3, 3 days): 7.43 µM
- cell cycle distribution (G0/G1 and S-phase) (C4-2B/MDV-R cells [5]): significantly increased G0/G1 population accompanied with a large reduction of S-phase cells
- IC50 (human p110α/p85α): 2.09 µM
- ΔTm50 Akt (Akt [6]): 1.18 °C
- effect on Akt pS473 (Akt pS473 in LNCaP cells): partial inhibitory effect
- ΔTm50 Akt (Akt [7]): 1.49 °C
- EC50 (C4-2B cells [8]; C4-2B, 3 days): 22.6 µM
- IC50 (human p110δ/p85α): 0.374 µM
- ΔTm50 p110α (p110α; [13]): 1.57 °C
- EC50 (22RV1 cells; 22RV1, 3 days): 17.6 µM
- ΔTm50 p110β (p110β [9]; [13]): 04.02 °C
- ΔTm50 VPS34 (VPS34; [13]): 0.42 °C
- ΔTm50 p110γ (p110γ; [13]): 0.68 °C

Structure (SMILES): Cc1c(Cn2c(C)nc3c(C(=O)O)cc(N4CCOCC4)cc32)cccc1C(F)(F)F [GSK2636771]
- effect on FBS-stimulated Akt pS473 levels (Akt pS473 in C4-2B cells): abolished
- EC50 (C4-2B/MDV-R cells [2]; 72 h): 42.3 µM
- cell cycle distribution (G0/G1 and S-phase) (C4-2B cells [3]): significantly increased G0/G1 population accompanied with a large reduction of S-phase cells
- effect on FBS-stimulated Akt pS473 levels [10]: only partially suppressed
- effect on Akt pS473 [1]: lost their inhibitory effect
- CDK6 protein levels [11]: no obvious alteration
- FBS-induced increase of cyclin D1 protein levels [11]: largely suppressed
- p27^kip1 protein levels [11]: largely elevated
- CDK6 protein levels [12]: no obvious alteration
- FBS-induced increase of cyclin D1 protein levels [12]: largely suppressed
- EC50 (PC-3 cells; Homo sapiens, PC-3, 72 h): 14.5 µM
- cell cycle distribution (G0/G1 and S-phase) (C4-2B/MDV-R cells [5]): significantly increased G0/G1 population accompanied with a large reduction of S-phase cells
- effect on Akt pS473 (Akt pS473 in LNCaP cells): partial inhibitory effect
- EC50 (C4-2B cells [8]; 72 h): 28.9 µM
- EC50 (22RV1 cells; Homo sapiens, 22Rv1, 72 h): 26.1 µM

Structure (SMILES): O=c1[nH]c2ccccc2n1C1CCN(Cc2ccc(-c3nc4cc5[nH]cnc5cc4nc3-c3ccccc3)cc2)CC1 [AKT-i8]
- effect on Akt pS473 [1]: retained their full capacity
- effect on Akt pS473 (Akt pS473 in LNCaP cells): completely abolished

Structure (SMILES): CC(CC(C(N)=O)(c1ccccc1)c1ccccc1)N(C)C (stereo not drawn) [BL139]
- solubility (aqueous solubility assay; aqueous): 37400 µg/mL and 99200 µM
- ΔTm50 p110β (p110β [4]; 240 min): 5.78 °C
- ΔTm50 Akt (Akt [6]): 2.60 °C
- ΔTm50 Akt (Akt [7]): 2.44 °C
- ΔTm at 5 µM (p110α; human, 0.75 h, read-out: ΔTm50 p110α): 1.51 °C
- ΔTm at 5 µM (p110β [9]; human, 0.75 h, read-out: ΔTm50 p110β): 12.4 °C
- ΔTm at 5 µM (VPS34; human, 0.75 h, read-out: ΔTm50 VPS34): 0.14 °C
- ΔTm at 5 µM (p110γ; human, 0.75 h, read-out: ΔTm50 p110γ): 0.84 °C

Structure (SMILES): Nc1cc(C(F)(F)F)c(-c2cc(N3CCOCC3)nc(N3CCOCC3)n2)cn1 [BKM120]
- effect on Akt pS473 [1]: retained their full capacity
- effect on Akt pS473 (Akt pS473 in LNCaP cells): completely abolished

Structure (SMILES): Cc1nc(NC(=O)N2CCC[C@H]2C(N)=O)sc1-c1ccnc(C(C)(C)C(F)(F)F)c1 [BYL719]
- effect on Akt pS473 (Akt pS473 in LNCaP cells): partial inhibitory effect
